Laboratory results from ChEMBL document CHEMBL3392996, “Non-transpeptidase binding arylthioether β-lactams active against Mycobacterium tuberculosis and Moraxella catarrhalis” (2015).
Converted amounts (≈) assume the structure as drawn.

Key:
Type in all cases: functional
[1] = system: Mycobacterium tuberculosis; assay: Antimicrobial activity against Mycobacterium tuberculosis H37Rv incubated for 48 hrs by microdilution broth method
[2] = system: Moraxella catarrhalis; assay: Antimicrobial activity against Moraxella catarrhalis clinical isolates incubated for 48 hrs by microdilution broth method
How it was run: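 Stocks in DMSO were diluted at least 10-fold into Mueller-Hinton broth, then 2-fold serially diluted in MH from 500 to 15.6 μg/ml. Bacteria were added, with DMSO-only dilution controls, and incubated at 37 °C for 48 h. Growth was scored at 24 and 48 h. MIC was the lowest concentration with no growth. Run in quadruplicate.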

[3] = system: Moraxella catarrhalis; assay: Bactericidal activity against Moraxella catarrhalis clinical isolates incubated for 48 hrs by microdilution broth method and standard plating method
How it was run: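 Broth microdilution in Mueller-Hinton broth, 2-fold series from 500 to 15.6 μg/ml, with DMSO-only controls, 37 °C for 48 h. Wells showing no growth were plated (10 μL) on MH agar. MBC was the lowest concentration giving no growth on plating. Run in quadruplicate.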

SMILES | MIC [1] [µg/mL] | MIC [2] [µg/mL] | MBC [3] [µg/mL]
O=C1CCN1C(=O)NCc1ccccc1 | > 100 | > 100 | –
O=C1CC(Sc2cccs2)N1 (racemic) | 6.25 (≈ 33.7 µM) | 25 (≈ 135 µM) | 100 (≈ 540 µM)
O=C1CC(Sc2ccccc2)N1 (racemic) | 25 (≈ 139 µM) | > 200 | –
O=C1CC(Sc2ccccc2F)N1 (racemic) | 25 (≈ 127 µM) | 200 (≈ 1010 µM) | –
O=C1CC(Sc2cccc(F)c2)N1 (racemic) | 100 (≈ 507 µM) | > 200 | –
O=C1CC(Sc2ccc(F)cc2)N1 (racemic) | > 100 | > 200 | –
O=C1CC(Sc2ccc(F)cc2F)N1 (racemic) | 3.13 (≈ 14.5 µM) | 1.5 (≈ 6.97 µM) | 3.13 (≈ 14.5 µM)
O=C1CC(Sc2ccc(F)c(F)c2)N1 (racemic) | 50 (≈ 232 µM) | 50 (≈ 232 µM) | 50 (≈ 232 µM)
O=C1CC(Sc2c(F)c(F)c(F)c(F)c2F)N1 (racemic) | > 100 | 1.5 (≈ 5.57 µM) | 1.5 (≈ 5.57 µM)
O=C1CC(Sc2ccc(F)cc2Cl)N1 (racemic) | 25 (≈ 108 µM) | 12.5 (≈ 54 µM) | 50 (≈ 216 µM)
O=C1CC(Sc2ccc(F)c(Cl)c2)N1 (racemic) | 25 (≈ 108 µM) | 12.5 (≈ 54 µM) | 25 (≈ 108 µM)
O=C1CC(Sc2ccc(Cl)cc2Cl)N1 (racemic) | 25 (≈ 101 µM) | 6.25 (≈ 25.2 µM) | 6.25 (≈ 25.2 µM)
O=C1CC(Sc2ccc([N+](=O)[O-])cc2)N1 (racemic) | 25 (≈ 111 µM) | 6.25 (≈ 27.9 µM) | 12.5 (≈ 55.7 µM)
O=C1CC(Sc2ccccc2C(F)(F)F)N1 (racemic) | ≥ 100 | 1.5 (≈ 6.07 µM) | 1.5 (≈ 6.07 µM)
O=C1CC(Sc2cccc(C(F)(F)F)c2)N1 (racemic) | 6.25 (≈ 25.3 µM) | 200 (≈ 809 µM) | –
O=C1CC(Sc2ccc(C(F)(F)F)cc2)N1 (racemic) | 12.5 (≈ 50.6 µM) | 100 (≈ 404 µM) | 100 (≈ 404 µM)
O=C1CC(Sc2cc(C(F)(F)F)cc(C(F)(F)F)c2)N1 (racemic) | > 100 | 12.5 (≈ 39.7 µM) | 100 (≈ 317 µM)
COc1ccccc1SC1CC(=O)N1 (racemic) | 250 (≈ 1190 µM) | 100 (≈ 478 µM) | > 200
COc1cccc(SC2CC(=O)N2)c1 (racemic) | > 100 | 100 (≈ 478 µM) | > 200
COc1ccc(SC2CC(=O)N2)cc1 (racemic) | 100 (≈ 478 µM) | 200 (≈ 956 µM) | > 200

SMILES | MIC [1] [µg/mL] | MIC [2] [µg/mL] | MBC [3] [µg/mL]
COc1ccc(OC)c(SC2CC(=O)N2)c1 (racemic) | 250 (≈ 1040 µM) | 100 (≈ 418 µM) | > 200
COc1ccc(SC2CC(=O)N2)cc1OC (racemic) | 250 (≈ 1040 µM) | 200 (≈ 836 µM) | 200 (≈ 836 µM)
CSc1ccc(SC2CC(=O)N2)cc1 (racemic) | > 100 | 100 (≈ 444 µM) | 100 (≈ 444 µM)
O=C1CC(Sc2cccc3ccccc23)N1 (racemic) | > 250 | 100 (≈ 436 µM) | > 200
O=C1CC(Oc2ccc([N+](=O)[O-])cc2)N1 (racemic) | 25 (≈ 120 µM) | 50 (≈ 240 µM) | 50 (≈ 240 µM)
O=C1CC(Oc2ccc(C(F)(F)F)cc2)N1 (racemic) | 250 (≈ 1080 µM) | 200 (≈ 865 µM) | 200 (≈ 865 µM)
O=C1CC([Se]c2ccccc2)N1 (racemic) | 25 (≈ 111 µM) | 6.25 (≈ 27.6 µM) | 6.25 (≈ 27.6 µM)
C=CCSC1CC(=O)N1 (racemic) | > 200 | > 200 | –
O=C1CC(Sc2ccc(F)cc2F)N1C(=O)NCc1ccccc1 (racemic) | 100 (≈ 287 µM) | 1.63 (≈ 4.68 µM) | 1.63 (≈ 4.68 µM)
O=C1CC(Sc2c(F)c(F)c(F)c(F)c2F)N1C(=O)NCc1ccccc1 (racemic) | > 100 | 3.1 (≈ 7.7 µM) | 6.25 (≈ 15.5 µM)
O=C1CC(Sc2ccc(F)cc2Cl)N1C(=O)NCc1ccccc1 (racemic) | 25 (≈ 68.5 µM) | 12.5 (≈ 34.3 µM) | 25 (≈ 68.5 µM)
O=C1CC(Sc2ccc(F)c(Cl)c2)N1C(=O)NCc1ccccc1 (racemic) | 25 (≈ 68.5 µM) | 6.25 (≈ 17.1 µM) | 6.25 (≈ 17.1 µM)
O=C1CC(Sc2ccc(Cl)cc2Cl)N1C(=O)NCc1ccccc1 (racemic) | 25 (≈ 65.6 µM) | 3.13 (≈ 8.21 µM) | 6.25 (≈ 16.4 µM)
O=C1CC(Sc2ccc([N+](=O)[O-])cc2)N1C(=O)NCc1ccccc1 (racemic) | 25 (≈ 70 µM) | 3.12 (≈ 8.74 µM) | 25 (≈ 70 µM)
O=C1CC(Sc2ccccc2C(F)(F)F)N1C(=O)NCc1ccccc1 (racemic) | 125 (≈ 329 µM) | 25 (≈ 65.7 µM) | 25 (≈ 65.7 µM)
COc1ccccc1SC1CC(=O)N1C(=O)NCc1ccccc1 (racemic) | 125 (≈ 365 µM) | 200 (≈ 584 µM) | 200 (≈ 584 µM)
COc1cccc(SC2CC(=O)N2C(=O)NCc2ccccc2)c1 (racemic) | 100 (≈ 292 µM) | 200 (≈ 584 µM) | 200 (≈ 584 µM)
COc1ccc(SC2CC(=O)N2C(=O)NCc2ccccc2)cc1 (racemic) | 125 (≈ 365 µM) | 200 (≈ 584 µM) | 200 (≈ 584 µM)
COc1ccc(OC)c(SC2CC(=O)N2C(=O)NCc2ccccc2)c1 (racemic) | 50 (≈ 134 µM) | 100 (≈ 268 µM) | 200 (≈ 537 µM)
COc1ccc(SC2CC(=O)N2C(=O)NCc2ccccc2)cc1OC (racemic) | 250 (≈ 671 µM) | 200 (≈ 537 µM) | > 200

SMILES | MIC [1] [µg/mL] | MIC [2] [µg/mL] | MBC [3] [µg/mL]
O=C1CC(Sc2cccs2)N1C(=O)NCc1ccccc1 (racemic) | 6.25 (≈ 19.6 µM) | 50 (≈ 157 µM) | 100 (≈ 314 µM)
CSc1ccc(SC2CC(=O)N2C(=O)NCc2ccccc2)cc1 (racemic) | > 100 | – | –
O=C1CC(Sc2cccc3ccccc23)N1C(=O)NCc1ccccc1 (racemic) | > 100 | 200 (≈ 552 µM) | > 200
O=C1CC(Oc2ccc([N+](=O)[O-])cc2)N1C(=O)NCc1ccccc1 (racemic) | 250 (≈ 732 µM) | 6.25 (≈ 18.3 µM) | 6.25 (≈ 18.3 µM)
O=C1CC(Oc2ccc(C(F)(F)F)cc2)N1C(=O)NCc1ccccc1 (racemic) | 125 (≈ 343 µM) | 50 (≈ 137 µM) | > 200
O=C1CC([Se]c2ccccc2)N1C(=O)NCc1ccccc1 (racemic) | 25 (≈ 69.6 µM) | 50 (≈ 139 µM) | 50 (≈ 139 µM)
C#CCCCC(=O)N1C(=O)CC1Sc1ccccc1 (racemic) | 45 (≈ 165 µM) | 100 (≈ 366 µM) | 100 (≈ 366 µM)
O=C1CC(Sc2ccccc2)N1C(=O)NC(c1ccccc1)c1ccccc1 (racemic) | 50 (≈ 129 µM) | – | –
O=C1CC(Sc2ccccc2)N1C(=O)NC1c2ccccc2-c2ccccc21 (racemic) | > 100 | – | –
O=C1CC(Sc2ccccc2)N1C(=O)Nc1cccc2ccccc12 (racemic) | 25 (≈ 71.8 µM) | – | –
O=C1CC(Sc2ccc(F)cc2)N1C(=O)NC(c1ccccc1)c1ccccc1 (racemic) | > 100 | > 200 | > 200
O=C1CC(Sc2ccc(F)cc2)N1C(=O)NCC(c1ccccc1)c1ccccc1 (racemic) | > 100 | > 200 | > 200
CCNC(=O)N1C(=O)CC1Sc1ccc(F)cc1F (racemic) | > 100 | – | –
CC(NC(=O)N1C(=O)CC1Sc1ccccc1)c1cccc2ccccc12 (racemic) | > 100 | > 200 | > 200
O=C1CC(Sc2ccc(F)cc2F)N1C(=O)NCc1ccccc1F (racemic) | 50 (≈ 136 µM) | – | –
COc1ccccc1CNC(=O)N1C(=O)CC1Sc1ccc(F)cc1F (racemic) | ≥ 100 | – | –
O=C1CC(Sc2ccc(F)cc2F)N1C(=O)Nc1ccccc1F (racemic) | 25 (≈ 71 µM) | – | –
O=C1CC(Sc2ccc(F)cc2Cl)N1C(=O)NC(c1ccccc1)c1ccccc1 (racemic) | 50 (≈ 113 µM) | > 200 | > 200
